Assay results published in ChEMBL document CHEMBL1137660, “Molecular and biochemical characterization of the chromosome-encoded class A beta-lactamase BCL-1 from Bacillus clausii” (Antimicrob Agents Chemother, 2007).

Key:
[1] = Ratio of Kcat to Km for Bacillus clausii NR beta-lactamase BCL1 to ratio of Kcat/Km for Bacillus anthracis beta-lactamase Bla1
[2] = Ratio of Kcat for Bacillus cereus beta-lactamase BcI to Kcat for Bacillus clausii NR beta-lactamase BCL1
[3] = Ratio of Kcat for Bacillus clausii NR beta-lactamase BCL1 to Kcat for Bacillus cereus beta lactamase BcI
[4] = biological target: T1, Beta-lactamase (Bacillus clausii) (UniProt A8RR46); assay: Activity of Bacillus clausii NR beta-lactamase BCL1 expressed in Escherichia coli BL21 (DE3) assessed as specific activity per mg of protein at 100 uM; details: Shouchella clausii
T1 sequence (whole entry): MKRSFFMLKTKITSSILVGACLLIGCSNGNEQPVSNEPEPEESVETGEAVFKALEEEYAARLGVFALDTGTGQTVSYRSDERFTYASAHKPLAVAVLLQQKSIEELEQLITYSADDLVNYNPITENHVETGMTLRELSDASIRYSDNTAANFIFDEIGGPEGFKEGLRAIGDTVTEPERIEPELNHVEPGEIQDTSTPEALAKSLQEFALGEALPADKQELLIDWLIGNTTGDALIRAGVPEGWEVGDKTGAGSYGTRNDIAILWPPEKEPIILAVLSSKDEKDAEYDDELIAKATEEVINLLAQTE
Procedure, shortened: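 Enzyme from E. coli BL21(DE3)(pET-BCL-1), induced with 0.4 mM IPTG at 37°C for 5 h in TS broth with amoxicillin and kanamycin. Cells were sonicated. Enzyme purified by S-Sepharose (50 mM phosphate, pH 6.5) then Q-Sepharose (20 mM Tris-HCl, pH 9; 0–1 M NaCl gradient). Protein by DC assay. Activity read with 100 μM cephalothin as substrate.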

[5] = biological target: T1, Beta-lactamase (Bacillus clausii); assay: Induction of Bacillus clausii NR beta-lactamase BCL1 activity expressed in Escherichia coli BL21 (DE3) assessed as specific activity per mg of protein at 5 ug/ml; details: Shouchella clausii
Procedure, shortened: (§1)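 Induction in B. clausii NR and ATCC 21537 cultures using cefoxitin at 1 to 5 μg/ml as inducer. β-Lactamase activity of extracts read with 100 μM penicillin G as substrate and expressed per mg protein.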

[6] = biological target: T1, Beta-lactamase (Bacillus clausii); assay: Induction of Bacillus clausii ATCC 21537 beta-lactamase BCL1 activity expressed in Escherichia coli BL21 (DE3) assessed as specific activity per mg of protein at 5 ug/ml; details: Shouchella clausii; procedure, shortened: as §1

Row | SMILES | fold change (FC) [1] | fold change (FC) [3] | other results
1 | CC1(C)S[C@@H]2[C@H](NC(=O)Cc3ccccc3)C(=O)N2[C@H]1C(=O)O | 10 |  | Ratio [2]: 200
2 | CC(=O)OCC1=C(C(=O)O)N2C(=O)[C@@H](NC(=O)Cc3cccs3)[C@H]2SC1 |  | 100 | Activity [4]: 35 U
3 | O=C(Cc1cccs1)N[C@@H]1C(=O)N2C(C(=O)[O-])=C(C[n+]3ccccc3)CS[C@H]12 | 2 |  | 
4 | CO/N=C(\C(=O)N[C@@H]1C(=O)N2C(C(=O)O)=C(COC(C)=O)CS[C@H]12)c1csc(N)n1 |  | 100 | 
5 | CO/N=C(\C(=O)N[C@@H]1C(=O)N2C(C(=O)O)=C(COC(N)=O)CS[C@H]12)c1ccco1 |  | 100 | 
6 | CCN1CCN(C(=O)N[C@@H](C(=O)N[C@@H]2C(=O)N3[C@@H]2SC(C)(C)[C@@H]3C(=O)O)c2ccccc2)C(=O)C1=O | 10 |  | 
7 | CO[C@@]1(NC(=O)Cc2cccs2)C(=O)N2C(C(=O)O)=C(COC(N)=O)CS[C@@H]21 |  |  | Activity [5]: 500 U; Activity [6]: 500 U
8 | CO/N=C(\C(=O)N[C@@H]1C(=O)N2C(C(=O)[O-])=C(C[n+]3cccc4c3CCC4)CS[C@H]12)c1csc(N)n1 |  | 500 | 
9 | CC1(C)S[C@@H]2[C@H](NC(=O)[C@H](N)c3ccc(O)cc3)C(=O)N2[C@H]1C(=O)O | 10 |  | 
10 | CC1(C)S[C@@H]2[C@H](NC(=O)[C@H](C(=O)O)c3ccsc3)C(=O)N2[C@H]1C(=O)O | 10 |  | 
